Screens: PubChem BioAssay, several laboratories
Hits are enriched below; roughly 1.6% of the tested compounds scored in any of these assays.
NCF1 inh: p47phox/p22phox peptide binding inhibitors, primary screen, biochemical, uHTS, NADPH oxidase regulatory subunit | Neutrophil cytosol factor 1 (Homo sapiens), P14598 | inhibition, % at 24.7 µM | hit rate 0.53% among 220,000 | fluorescence polarization, 2 h;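 active means inhibition above about 30%, limit read from the data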;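 further: 0% = p47phox with labelled peptide and 100% = labelled peptide alone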
Target sequence (P14598 whole entry, looked up): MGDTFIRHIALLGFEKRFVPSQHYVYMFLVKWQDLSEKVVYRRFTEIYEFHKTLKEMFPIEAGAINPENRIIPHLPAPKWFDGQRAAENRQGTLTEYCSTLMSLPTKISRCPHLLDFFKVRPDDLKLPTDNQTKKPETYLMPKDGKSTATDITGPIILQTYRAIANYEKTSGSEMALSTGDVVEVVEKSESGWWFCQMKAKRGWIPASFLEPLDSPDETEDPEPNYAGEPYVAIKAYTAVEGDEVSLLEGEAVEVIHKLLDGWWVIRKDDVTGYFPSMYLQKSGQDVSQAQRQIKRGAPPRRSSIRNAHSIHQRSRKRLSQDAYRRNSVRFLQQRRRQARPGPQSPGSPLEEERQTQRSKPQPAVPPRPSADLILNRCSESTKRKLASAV
PHOSPHO1 inh: PubChem AID 1565; Phosphoethanolamine/phosphocholine phosphatase (Homo sapiens), Q8TCT1; recombinant PHOSPHO1, absorbance phosphatase assay; inhibition, % at 13.3 µM; hit rate 1.1% among 290,000; in the data active means inhibition above about 60%
Target sequence (Q8TCT1 whole entry, looked up): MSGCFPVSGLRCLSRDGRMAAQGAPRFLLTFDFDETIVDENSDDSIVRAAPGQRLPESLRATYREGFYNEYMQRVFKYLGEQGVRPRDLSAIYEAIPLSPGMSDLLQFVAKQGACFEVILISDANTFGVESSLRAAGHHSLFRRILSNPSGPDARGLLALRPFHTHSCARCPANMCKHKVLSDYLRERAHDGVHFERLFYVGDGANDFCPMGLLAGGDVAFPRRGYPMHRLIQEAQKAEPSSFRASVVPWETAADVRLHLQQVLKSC
PKD1 kinase inh: inhibitors of human PKD1 kinase, biochemical, fluorescence polarization; Serine/threonine-protein kinase D1 (Homo sapiens), Q15139; PKD1 kinase fluorescence polarization assay; inhibition, % (no concentration beside the values); hit rate 0.056% among 200,000; AID 797, 2007; in the data active means inhibition above about 50%
HSV augment: enhancers of HSV replication in host cells, fold increase, host cell viability; HSV replication augmentation in cells; hit rate 0.005% among 220,000; maximum fold increase; AID 1956, 2009; in the data active means maximum fold increase above about 1.5; tested in PC3 cells
ABCG2 block: ABCG2 efflux pump inhibitors, primary screen, multiplex with ABCB1, IgMXP3 cells, flow cytometry. Broad substrate specificity ATP-binding cassette transporter ABCG2 (Homo sapiens), Q9UNQ0. JC-1 efflux. hit rate 0.1% among 190,000. inhibition, % at 6.6 µM. AID 1325, 2008;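 active means inhibition above 80%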;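 further: 0% = DMSO and 100% = nicardipine control wells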
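Test system: IgMXP3 (ABCG2) plus far-red-tagged CCRF-Adr (ABCB1) cells / Amount: 3 million cells/mL in well / Reagent: JC-1 transporter substrate / Timing: 10 min compound exposure, 25 °C / Signal: flow cytometry, 530 nm JC-1 signal / Read-out: percent efflux inhibition, scaled nicardipine 100% to DMSO 0% / Benchmarks: nicardipine as high control, DMSO as low control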
ABCB1 inh: ABCB1 efflux pump inhibitors, primary screen, cell-based, multiplex, flow cytometry, ABCG2 counter-screen | ATP-dependent translocase ABCB1 (Homo sapiens), P08183 | CCRF-Adr cells, JC-1 efflux | inhibition, % at 6.6 µM | hit rate 0.067% among 190,000 | AID 1326, 2008; in the data active means inhibition above about 40%;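 further: 0% = vehicle and 100% = reference inhibitor; higher value means more JC-1 retained so stronger ABCB1 efflux block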
FP interf 140K: fluorescence polarization interference in PKD1 assay, artefact control for PKD1 inhibitor project, biochemical, 140K library; shares compounds with PKD1 kinase inh; PKD1 FP assay interference counter-screen; inhibition, % at 10 µM; 85 tested, under 10 active; call rule not given here
Starred values were filed as active, the others as inactive; i = inactive; . = no result given.

SMILES | NCF1 inh | PHOSPHO1 inh | PKD1 kinase inh | HSV augment | ABCG2 block | ABCB1 inh | others
COc1ccccc1C(=O)NCCC(=O)NCC(C)(C)N1CCOCC1 | . | 33.4 | . | . | . | .
O=C(NCC1CCCO1)C1CC(=O)N(c2cccc(Cl)c2)C1 (stereo not drawn) | . | 23.2 | . | . | . | .
CN1CCN(C(=O)C2=C[C@@H](C3CCCCC3)C[C@@H](OCCCCO)O2)CC1 | . | 43.7 | 14.4 | i | 0.5 | 0.2
Cc1occc1C(=O)NC(C)CCc1ccccc1 (stereo not drawn) | -9.7 | -21.7 | 119.0* | i | 4.5 | 1.4 | FP interf 140K=-3.5
COc1ccccc1NC(=S)NNC(=O)c1c(Cl)c(C)nn1C | -2.2 | -24.7 | 3.8 | i | 3.2 | 0.1
COCCCNc1nc2c(c(=O)[nH]c(=O)n2C)n1CC(O)COc1ccccc1 (stereo not drawn) | 8.3 | 91.7* | -3.2 | i | -3.0 | -1.2
COc1ccc(CCNC(=O)CSc2nnc(-c3ccco3)c(-c3ccco3)n2)cc1OC | . | 0.1 | . | . | . | .
CCOC(=O)/C=C(C)\C=C\c1c[nH]c2ccccc12 | -8.4 | 19.5 | . | i | . | .
COc1ccc(Nc2cc(C(=O)NCCCN3CCN(C)CC3)c3ccccc3n2)c(OC)c1 | -2.6 | 67.3* | -14.4 | i | 6.1 | 0.9
Cc1ccc2sc(=O)[nH]c2c1 | -6.8 | 29.0 | . | i | . | .
COc1cccc(Nc2nc(-c3sc(N)nc3C)cs2)c1 | -41.8 | 65.8* | 18.5 | i | 9.7 | -0.2
CCOC(=O)c1cccc(NC(=O)CCS(=O)(=O)c2cccc3nsnc23)c1 | -21.2 | -26.6 | 68.9* | . | 5.0 | 0.6 | FP interf 140K=-15.4
CN(C)S(=O)(=O)c1ccc(Cl)c(NC(=O)CN2C(=O)NC(C)(C3CC3)C2=O)c1 (stereo not drawn) | 9.3 | 9.0 | . | i | . | .
COc1ccc(CNC(=O)c2sc(=S)n(-c3ccc(OC)cc3)c2N)cc1 | -7.6 | 95.4* | -6.9 | i | 1.1 | 0.5
COc1nccc(Nc2ccccc2)c1C#N | 44.1* | -8.1 | -13.8 | i | -0.5 | 0.0
Cc1cc(NCCCN)nc(-c2ccccc2O)n1 | -1.4 | -20.8 | 113.7* | i | 0.4 | -0.1 | FP interf 140K=-17.7
C=CCn1c(SCc2nc3ccccc3[nH]2)nnc1-c1cccc(OC)c1 | -13.7 | 71.2* | -5.3 | i | 2.0 | 0.8
CC(=O)Oc1cc(OC(C)=O)c2c(C)cc(=O)oc2c1 | -2.1 | 13.2 | 53.7* | i | 6.0 | 0.1 | FP interf 140K=-20.7
CCCC(=O)Nc1c2c(nn1-c1ccc(C)cc1C)CSC2 | 6.8 | 71.7* | 12.4 | i | 1.8 | 0.4
COc1ccc(CCn2c(C)cc(C(=O)CSc3nnnn3-c3ccccc3)c2C)cc1 | -10.3 | 71.3* | -2.9 | i | 10.7 | 1.2
Cc1ccnc(NC(=O)CCC(=O)N(CC(=O)NC2CCCCC2)Cc2cccs2)c1 | -4.8 | 20.5 | 1.7 | i | 0.1 | 0.3
O=C1c2ccccc2CC1Sc1nnc(-c2ccccn2)o1 (stereo not drawn) | -3.2 | 69.4* | -1.6 | i | -1.5 | -0.7
CCOc1ccc(-c2cc(NC(=O)Cn3ncc4c3-c3ccccc3OC4)on2)cc1OCC | 2.8 | 16.9 | -3.0 | i | 4.4 | 1.3
Cc1c(NC(=O)c2ccc(S(=O)(=O)N3CCOCC3)cc2)c(=O)n(-c2ccccc2)n1C | -6.5 | 11.6 | . | i | . | .
Cc1ccc(OCCSc2nc3ccccc3n2CC(=O)O)cc1 | . | -12.5 | . | . | . | .
SMILES | NCF1 inh | PHOSPHO1 inh | PKD1 kinase inh | HSV augment | ABCG2 block | ABCB1 inh | others
CS(=O)(=O)N1CCN(c2ccc(NC(=O)c3ccc(Br)o3)cc2)CC1 | -8.7 | 3.5 | 90.8* | i | 5.4 | 0.1 | FP interf 140K=-16.2
Cc1cc(Nc2cccc(F)c2)nc(NCc2ccccc2)n1 | -32.2 | 3.1 | 55.5* | i | 0.0 | -0.1 | FP interf 140K=-11.1
COc1cccc(/C=N/n2c(C)nc3ccccc32)c1OC | 3.4 | -3.2 | -9.8 | i | 16.1 | 1.4
CCOC(=O)N1CCc2c(sc3nc4n(c(=O)c23)N=C(c2ccc(OC)cc2)CS4)C1 | 37.9* | 1.5 | . | i | . | .
N#Cc1c(C#N)c(O)c2ccccc2c1O | -11.6 | -14.7 | . | i | . | .
Cc1cccc(OCCNC(=O)c2cccc(Oc3ccc(C(F)(F)F)cc3[N+](=O)[O-])c2)c1 | -1.0 | -9.4 | -7.4 | i | 1.3 | 0.4
CCCCCC(=O)Nc1nc(C)c(-c2csc(Nc3ccccc3OCC)n2)s1 | -30.6 | 79.2* | 0.2 | i | 0.6 | 0.1
Cc1ccc(-n2c(C)cc(C3N=C(N)Nc4nc5ccccc5n43)c2C)c(C)c1 (stereo not drawn) | 30.1* | -13.5 | 0.5 | i | 1.9 | 0.0
Cc1cccc(C2c3[nH]c4ccccc4c3CCN2C(=O)c2ccc(=O)[nH]c2)n1 (stereo not drawn) | -8.8 | 9.5 | 1.6 | i | 2.1 | 0.1
CCn1c(C)cc(/C=C2/NC(=O)N(CC(=O)Nc3cccc(C)c3)C2=O)c1C | 58.6* | -0.6 | 11.6 | i | 0.0 | 0.8
CCCC(=O)Nc1nc(C)c(-c2csc(Nc3ccccc3C)n2)s1 | -41.3 | 15.4 | 1.9 | i | 0.5 | 0.0
COC(=O)c1cc(=O)nc2sc(-c3ccc(F)cc3)nn12 | -0.5 | 95.1* | -8.9 | i | -4.0 | -0.9
Cc1cccc(-c2n[nH]c(=S)n2C)c1 | -1.3 | -31.6 | -4.6 | i | -0.7 | -0.6
Cc1ccccc1CCN(C(=O)Cn1nnc2ccccc21)C(C(=O)NCC1CCCO1)c1nc2ccccc2n1C (stereo not drawn) | 45.1* | -9.3 | 5.1 | i | 6.8 | 0.6
COC(=O)[C@@H]1C[C@@]2(O)[C@@H](O)[C@@H](O)[C@@H](O)C[C@H]2N1Cc1ccc(Cl)cc1 | -8.0 | 26.5 | . | i | . | .
COc1ccccc1CC(=O)N(Cc1ccccc1)c1cccc(C)c1 | . | 28.7 | . | . | . | .
Cc1ccc(/C=c2/sc3nnc(-c4ccccc4Cl)n3c2=O)o1 | -32.0 | 92.3* | -2.0 | i | 57.7 | 1.8
CCOc1ccc(C(=S)NC2CCCCC2)cc1 | -2.3 | -35.3 | -1.8 | i | 2.2 | 0.3
CC12CC3CC(C)(C1)CC(C(=O)NNC(=O)c1ccncc1)(C3)C2 | . | -19.5 | . | . | . | .
CCN=C1S/C(=C\c2ccc(N3CCOCC3)cc2C)C(=O)N1CC | -15.6 | 12.1 | -10.4 | i | 12.7 | .
N#Cc1cccc(C#N)c1Oc1ccc(N)cc1 | -9.8 | 36.8 | . | i | . | .
COc1ccc(Cl)cc1N(CC(=O)NCCSc1ccccn1)S(=O)(=O)c1ccccc1 | . | -13.9 | . | . | . | .
Cc1ccc(C(=O)Cn2c(NCCO)nc3ccccc32)cc1 | -6.7 | 17.9 | 53.2* | i | 5.0 | 0.4 | FP interf 140K=3.4
N#CCCNS(=O)(=O)c1ccc(C(=O)OCCCOC(=O)c2ccc(S(=O)(=O)NCCC#N)cc2)cc1 | . | -0.6 | . | . | . | .
